In ChEMBL document CHEMBL1152649, “Synthesis, cytotoxicity and human telomerase inhibition activities of a series of 1,2-heteroannelated anthraquinones and anthra[1,2-d]imidazole-6,11-dione homologues” (2009):

System: MDA-MB-468
Assay: Growth inhibition of human MDA-MB-468 cells
Assay type: functional
Procedure, shortened: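 NCI 60 cancer cell line screen run per the Developmental Therapeutics Program protocol. Dose–response curves were plotted against log10 drug concentration for each cell line within its subpanel, and mean graph midpoint values were calculated.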

Compound: CCc1nc2ccc3c(c2[nH]1)C(=O)c1ccccc1C3=O
- GI50: 8.29 µM
- TGI: > 100 µM
- CC50 (read-out: LC50 (the source's name)): > 100 µM
